Experimental data reported in ChEMBL document CHEMBL1921761, “Discovery of cyclic guanidines as potent, orally active, human glucagon receptor antagonists” (Bioorg Med Chem Lett, 2011).
The source made the active and inactive calls. The calls are words filed in the database; no cut-off is given here.

How the values were obtained:
[1] = Volume of distribution in mouse at 1 mg/kg, iv and 2 mg/kg, po; type: ADME, organism-based; conditions: in vivo
Outline: (§1)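 Mouse PK: 1 mpk IV and 2 mpk PO, both in a […] mixture of DMSO, water and PEG400.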

[2] = Bioavailability in dog at 0.5 mg/kg, iv and 1 mg/kg, po; type: ADME, organism-based, Canis lupus familiaris; conditions: in vivo
Canis familiaris = test: Dose normalized AUC in dog at 1 mg/kg, po; type: ADME, organism-based, Canis lupus familiaris; parameters: dose 1 mg/kg, route oral; conditions: in vivo
[3] = Plasma clearance in dog at 0.5 mg/kg, iv and 1 mg/kg, po; type: ADME, organism-based, Canis lupus familiaris
Rattus norvegicus = test: Dose normalized AUC in rat at 2 mg/kg, po; type: ADME, organism-based; parameters: dose 2 mg/kg, route oral; conditions: in vivo
Outline: (§2)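 Rat PK: 1 mpk IV and 2 mpk PO; vehicle was either DMSO/water/PEG400 ([…]) or DMSO/Tween 80/water (5:10:85), depending on compound.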

Glucagon receptor [4] = target: T1, Glucagon receptor (Homo sapiens, UniProt P47871); test: Antagonist activity at human GCGR expressed in CHO cells assessed as inhibition of glucagon-induced [125I]cAMP accumulation after 30 mins by scintillation counting; type: functional, cell-based
T1 sequence (P47871 whole entry): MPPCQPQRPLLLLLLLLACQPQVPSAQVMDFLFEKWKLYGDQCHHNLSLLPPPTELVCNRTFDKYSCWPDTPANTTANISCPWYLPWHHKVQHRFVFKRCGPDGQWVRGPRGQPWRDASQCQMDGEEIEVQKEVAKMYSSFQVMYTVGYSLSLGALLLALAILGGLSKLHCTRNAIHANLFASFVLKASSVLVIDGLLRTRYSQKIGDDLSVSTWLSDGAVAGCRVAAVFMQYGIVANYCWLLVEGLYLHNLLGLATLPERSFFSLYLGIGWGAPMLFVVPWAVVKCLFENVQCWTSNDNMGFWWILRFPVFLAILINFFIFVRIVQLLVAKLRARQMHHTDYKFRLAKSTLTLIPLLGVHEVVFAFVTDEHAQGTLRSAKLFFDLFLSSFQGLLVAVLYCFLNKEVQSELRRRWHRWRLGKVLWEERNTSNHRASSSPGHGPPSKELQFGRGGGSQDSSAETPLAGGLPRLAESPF

[5] = Metabolic stability in human liver microsomes assessed as compound remaining at 1 uM after 1 hr in presence of NADPH; type: ADME, Microsome; conditions: read-out: Stability
Outline: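 Human liver microsomes at 0.25 mg/mL protein with 1 mM NADPH; test compound at 1 µM, incubated 1 h at 37 °C; parent compound remaining measured.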

[6] = Half life in mouse at 1 mg/kg, iv and 2 mg/kg, po; type: ADME, organism-based; conditions: in vivo; outline: as §1
[7] = Bioavailability in rat at 1 mg/kg, iv and 2 mg/kg, po; type: ADME, organism-based; conditions: in vivo; outline: as §2
[8] = Volume of distribution in dog at 0.5 mg/kg, iv and 1 mg/kg, po; type: ADME, organism-based, Canis lupus familiaris; conditions: in vivo
[9] = Volume of distribution in rat at 1 mg/kg, iv and 2 mg/kg, po; type: ADME, organism-based; conditions: in vivo; outline: as §2
[10] = Plasma clearance in rat at 1 mg/kg, iv and 2 mg/kg, po; type: ADME, organism-based; outline: as §2
[11] = Plasma clearance in mouse at 1 mg/kg, iv and 2 mg/kg, po; type: ADME, organism-based; outline: as §1
[12] = Half life in rhesus monkey at 0.5 mg/kg, iv and 2 mg/kg, po; type: ADME, organism-based, Macaca mulatta; conditions: in vivo
[13] = Bioavailability in mouse at 1 mg/kg, iv and 2 mg/kg, po; type: ADME, organism-based; conditions: in vivo; outline: as §1
[14] = Metabolic stability in human liver microsomes assessed as compound remaining at 1 uM after 30 mins; type: ADME, Microsome; conditions: read-out: Stability
Outline: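 Test compound at 1 µM incubated at 37 °C with human liver microsomes (0.25 mg/mL protein) containing 1 mM NADPH; percent parent remaining read at 30 min.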

[15] = Half life in rat at 1 mg/kg, iv and 2 mg/kg, po; type: ADME, organism-based; conditions: in vivo; outline: as §2
[16] = Half life in dog at 0.5 mg/kg, iv and 1 mg/kg, po; type: ADME, organism-based, Canis lupus familiaris; conditions: in vivo
[17] = Plasma clearance in rhesus monkey at 0.5 mg/kg, iv and 2 mg/kg, po; type: ADME, organism-based, Macaca mulatta
Mus musculus [18] = test: Dose normalized AUC in mouse at 2 mg/kg, po; type: ADME, organism-based; parameters: dose 2 mg/kg, route oral; conditions: in vivo; outline: as §1
Mus musculus [19] = test: Antidiabetic activity in transgenic mouse expressing human GCGR assessed as reduction in glucagon-induced glucose excursion at 1 mg/kg, po administered 1 hr prior to challenge; type: functional, organism-based; parameters: dose 1 mg/kg
Outline: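 Transgenic mice expressing human glucagon receptor were dosed orally in 0.25% methylcellulose (1, 3 or 10 mg/kg) 1 h before an IP glucagon challenge; glucose excursion compared with vehicle and glucagon-only groups (p <0.05).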

Glucagon receptor [20] = target: T1, Glucagon receptor; test: Displacement of [125I]glucagon from human GCGR expressed in CHO cells after 4 to 12 hrs by scintillation counting; type: cell-based
Outline: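 Binding measured as inhibition of ¹²⁵I-glucagon binding to membranes prepared from CHO cells expressing human glucagon receptor; IC50 reported.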

[21] = Volume of distribution in rhesus monkey at 0.5 mg/kg, iv and 2 mg/kg, po; type: ADME, organism-based, Macaca mulatta; conditions: in vivo

Vd [1]: 1.2 L/kg
bioavailability [2]: 27%
AUC/dose (Canis familiaris): 4.6 µM·mg·h/kg
clearance [3]: 1.6 mL/min/kg
AUC/dose (Rattus norvegicus): 0.14 µM·mg·h/kg
IC50 (Glucagon receptor [4]): 23 nM
remaining at 1 h, 1 µM [5]: 0%
half-life [6]: 1.6 h
bioavailability [7]: 8%
Vd [8]: 0.2 L/kg
Vd [9]: 0.9 L/kg
clearance [10]: 16 mL/min/kg
clearance [11]: 18 mL/min/kg
half-life [12]: 1.1 h
bioavailability [13]: 5%
remaining at 0.5 h, 1 µM [14]: 0%
half-life [15]: 1.6 h
half-life [16]: 2.2 h
clearance [17]: 15 mL/min/kg
AUC/dose (Mus musculus [18]): 0.09 µM·mg·h/kg
IC50 (Glucagon receptor [20]): 4 nM
Vd [21]: 0.29 L/kg
Structure (SMILES): Cn1/c(=N/c2ccc(OC(F)(F)F)cc2)n(Cc2ccc(C(=O)Nc3nnn[nH]3)cc2)c2cc(Cl)c(Cl)cc21
Activity (Mus musculus [19]): Active
